Compound activity deposited in PubChem BioAssay by several laboratories.
HNF4A DNA FP: change in binding of human HNF4 alpha to DNA | 0.3% of 360,000 active | activity change, % at 10 µM | HNF4a-FITC DNA binding, fluorescence polarization, 1 h; in the data active = activity change above about 30%, passing the limit was not always enough
TPT1 inhibitor: inhibitors of Candida albicans tRNA 2'-phosphotransferase TPT1 | recombinant caTPT1, FP RNA substrate dephosphorylation | inhibition, % at 5 µM | 0.81% of 300,000 active | AID 1962;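 active = inhibition above the mean of all tested compounds plus 3 SD, set per screening campaign, cut at about 24% in these data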;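 note: plate controls were DMSO alone for no effect and ferristatin control at 100 nM for full effect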
IDE inh: cellular human IDE inhibition; HEK cells, FAbetaB cleavage, fluorescence polarization; 0.41% of 320,000 active; P14735; inhibition, % at 5.59 µM;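 active = percent inhibition above the average of all tested compounds plus 3 SD, set per screening campaign, cut at about 16% in these data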;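 note: IDE supplied by intact live HEK cells; FP after avidin binding of uncleaved biotin substrate so inhibition keeps polarization high; 0% = DMSO wells and 100% = 60 µM reference IDE inhibitor Ii1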
Rpn11 block: Rpn11 (human) deubiquitinase inhibition; O00487; human 26S proteasome, Ub4-pepOG fluorescence polarization; 20S core pre-blocked with epoxomicin; inhibition, % at 20 µM; 0.59% of 360,000 active; AID 588493;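 active = inhibition at 20 µM, scaled to each plate's controls, above about 33%, limit read from the data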
CSN inh: inhibitors of human CSN-mediated cullin deneddylation. Q92905. Purified CSN, SCF-Nedd8-OG deneddylation, fluorescence polarization. inhibition, % at 12.5 µM. 0.38% of 360,000 active. AID 651999;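 active = pattern-corrected inhibition above about 35%, with an unprinted fluorescence ratio check between 0.5 and 1.5, limit read from the data, passing the limit was not always enough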;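 note: 0% = enzyme with substrate and 100% = substrate without enzyme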
Target sequence (Q92905 whole entry, looked up, one chain of several): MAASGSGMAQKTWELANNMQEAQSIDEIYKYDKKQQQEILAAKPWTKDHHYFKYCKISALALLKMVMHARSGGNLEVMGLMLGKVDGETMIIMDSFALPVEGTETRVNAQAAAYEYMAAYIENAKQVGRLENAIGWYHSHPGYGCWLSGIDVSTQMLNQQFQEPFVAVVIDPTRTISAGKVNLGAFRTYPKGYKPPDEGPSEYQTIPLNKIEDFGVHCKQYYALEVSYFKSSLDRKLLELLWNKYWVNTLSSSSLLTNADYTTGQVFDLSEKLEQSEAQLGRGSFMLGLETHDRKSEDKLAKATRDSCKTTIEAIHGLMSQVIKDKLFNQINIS
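test system = HEK293T-derived human Csn5 enzyme | amount = 0.24 nM Csn5 enzyme, final concentration | medium = Tris/NaCl/DTT buffer, pH 7.5 | schedule = 90 min reaction at room temperature | signal = FP | evaluation = inhibition of Csn5 cleavage, % | compound dosing = single dose of 12.5 µM compound with 0.25% DMSO | probe or stimulus = 10 nM SCFSkp2-Nedd8OG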
IDE cell activ: IDE (human) activation, cell-based. P14735. HEK cells, FAbeta-B cleavage, fluorescence polarization; 0% vehicle, 100% cell-free pure enzyme wells. activation, % at 5.96 µM. 0.073% of 340,000 active. AID 493087;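 active = activation above the mean of all tested compounds plus 3 SD, set per screening campaign, cut at about 17% in these data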
caTPT1 confirm: TPT1 (C. albicans) inhibition, confirmation. shares compounds with TPT1 inhibitor. recombinant caTPT1, fluorescence polarization, RNase T1 coupled. inhibition, % at 5 µM. 74% of 2,400 active;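 active = inhibition above the primary screen limit, the mean inhibition of all tested compounds plus 3 SD, cut at about 25% in these data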
RNase T1 inh: counter-screen for TPT1 inhibitors: inhibitors of Aspergillus oryzae RNase T1; shares compounds with TPT1 inhibitor; inhibition, % at 5 µM; 83% of 2,400 active; AID 2153; RNase T1 cleavage, fluorescence polarization, 1536-well;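 active = inhibition above the solvent-only control well mean plus 3 SD, limit set per screening run, cut at about 23% in these data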;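 note: plate controls were DMSO wells with enzyme for no effect and wells without RNase T1 for full effect; inhibitors block cleavage so intact labeled substrate keeps polarization high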
Target sequence (P00651 whole entry, looked up): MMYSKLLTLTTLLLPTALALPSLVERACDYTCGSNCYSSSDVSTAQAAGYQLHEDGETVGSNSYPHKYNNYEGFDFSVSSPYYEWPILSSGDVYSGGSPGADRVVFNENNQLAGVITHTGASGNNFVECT
IDE inh confirm: cellular human IDE inhibition, confirmation; inhibition, % at 5.59 µM; shares compounds with IDE inh; HEK cells, FAbetaB cleavage, fluorescence polarization; 51% of 1,200 active;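 active = mean inhibition across triplicate wells above the cutoff set by the earlier primary insulin-degrading enzyme screen, cut at about 16% in these data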;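 note: 0% = DMSO wells and 100% = 60 µM reference IDE inhibitor Ii1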
HEK cytotox: HEK cell cytotoxicity, counter-screen for IDE inhibitors; shares compounds with IDE inh; 28% of 1,200 active; inhibition, % at 5.59 µM; HEK293 cytotoxicity, ATP luminescence; in the data active = inhibition above about 22%;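 note: 0% = vehicle wells and 100% = reference cytotoxic drug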
Starred values were filed as active, the others as inactive. The list is not random: actives were taken first. Their share in the collection is about 1.7%.

How did Cc1ccc(OCCSCc2nc3ccccc3[nH]2)cc1 do in these assays?
HNF4A DNA FP: -8; TPT1 inhibitor: -1; IDE inh: 2; Rpn11 block: 0; CSN inh: 2; IDE cell activ: -6

Results for COc1cc(/C=C/C(=O)C2C(=O)C=C(C)OC2=O)cc(OC)c1O (stereo not given) ?
HNF4A DNA FP: -4; TPT1 inhibitor: 37*; IDE inh: 24*; Rpn11 block: 10; CSN inh: 0; IDE cell activ: -12; caTPT1 confirm: 18; RNase T1 inh: 28*; IDE inh confirm: 35*; HEK cytotox: 13

How did O=C(Nc1nc(-c2ccc(S(=O)(=O)N3CCOCC3)cc2)cs1)c1ccccc1 do in these assays?
HNF4A DNA FP: -1; TPT1 inhibitor: 6; IDE inh: 22*; Rpn11 block: 3; CSN inh: -11; IDE cell activ: -7; IDE inh confirm: 3; HEK cytotox: 72*

Results for Cc1cccc(NC(=O)/C(=C\c2ccc([N+](=O)[O-])o2)NC(=O)c2ccc(Cl)cc2)c1 ?
HNF4A DNA FP: -4; TPT1 inhibitor: 17; IDE inh: 17*; Rpn11 block: 2; CSN inh: 13; IDE cell activ: -4; IDE inh confirm: 6; HEK cytotox: 13

How did CC[n+]1ccc(/C=C/c2c[nH]c3ccccc23)cc1 do in these assays?
HNF4A DNA FP: 83; TPT1 inhibitor: 64*; IDE inh: 24*; CSN inh: 66; IDE cell activ: -14; caTPT1 confirm: 60*; RNase T1 inh: 67*; IDE inh confirm: 41*; HEK cytotox: 71*

What do the screens show for `Brc1ccc(OCc2ccccc2)c(CNCc2ccncc2)c1`?
HNF4A DNA FP: -1; TPT1 inhibitor: -1; IDE inh: 11; Rpn11 block: -4; CSN inh: -1; IDE cell activ: -17

What do the screens show for `O=C1c2ccccc2C(=O)C1(O)O`?
IDE inh: 2

Results for CC(C)NS(=O)(=O)c1ccc(NC(=S)NC(=O)c2ccc(-c3ccccc3)cc2)cc1 ?
HNF4A DNA FP: -3; TPT1 inhibitor: 2; IDE inh: 39*; Rpn11 block: -1; CSN inh: -1; IDE cell activ: -49; IDE inh confirm: 25*; HEK cytotox: 37*

How did Cc1cccc(N2CCN(C(=O)Cn3sc4nc(C)cc(C)c4c3=O)CC2C)c1 (stereo not given) do in these assays?
HNF4A DNA FP: 5; TPT1 inhibitor: 25*; IDE inh: 41*; Rpn11 block: 4; CSN inh: 7; IDE cell activ: -73; IDE inh confirm: 12; HEK cytotox: 76*

How did O=C(OCC(=O)N1CCCC1)c1cnc(Cl)c(Cl)c1 do in these assays?
HNF4A DNA FP: -1; IDE inh: -1; Rpn11 block: -2; CSN inh: 1; IDE cell activ: -2

How did CCOc1cc(/C=C2\SC(=S)N(NS(=O)(=O)c3ccccc3)C2=O)ccc1O do in these assays?
HNF4A DNA FP: 15; TPT1 inhibitor: 13; IDE inh: 39*; CSN inh: 33; IDE cell activ: -36; IDE inh confirm: 109*; HEK cytotox: 3
